HIV Env fusion: inhibitors of HIV-1 Env-driven cell-cell fusion, primary screen, HeLa-JRFL effector, CEM21 target cells, luciferase. hit rate 1.1% among 360,000. inhibition, % at 12.3 µM;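 active = mean replicate inhibition score of at least 50 and every replicate individually at or above 50; inconclusive = only one of the two criteria met; inactive = mean below 50 and not all replicates reaching 50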
Ecoli rRNA inh: reduced GFP signal of wild-type E. coli, primary screen, bacterial rRNA inhibitor project, GFP/RFP fluorescence, OD600, single point | E. coli WT GFP vs humanized-ribosome RFP mutants, 24 h; hits give low values; DMSO median 0, no signal -100 | GFP signal change (wild-type ribosome), % (test concentration not listed) | hit rate 1.6% among 350,000;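 active = significant combined selectivity score with lowered wild-type GFP, culture density cut under 30%, mutant RFP and density less affected; inactive = any of these conditions unmet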
DENV2 CPE rescue: inhibitors of DENV2 cytopathic effect, primary screen, cell-based, plate reader, single concentration; DENV2-infected cells, cytopathic effect rescue; CPE inhibition, % at 9.99 µM; hit rate 1.7% among 350,000; in the data active = CPE inhibition above about 20%, passing the limit was not always enough; inconclusive = no clear call, values can overlap the other calls; tested in BHK-21 cells
FN deposition inh: inhibitors of fibronectin matrix deposition, primary screen, AH1F cells, Alexa488-fibronectin fluorescence, plate reader; AH1F fibroblasts, overnight; inhibition, % at 12.6 µM; hit rate 0.086% among 350,000; AID 743247, 2014;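 active = mean inhibition across replicates of 30% or more, regardless of how many single replicates reach that level; inconclusive = mean under 30% yet at least half of replicates reach 30%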
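Material: AH1F fibroblast monolayer depositing Alexa488-labelled fibronectin into matrix / Amount: 10000 AH1F cells per well / Signal: fluorescence 485/525 nm / Medium: DMEM, 2% serum / Compound: single dose, pinned / Incubation: 1 h cell adhesion before compound, then overnight fibronectin incubation / Reagent: Alexa488-FN, 24 nM final / Read-out: inhibition of fibronectin deposition signal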
PGC1a acetyl inh: inhibitors of PGC1a acetylation signal, primary screen, cell-based, U2OS, AlphaScreen, inhibitor mode; AlphaScreen anti-acetyl-lysine; with virally co-expressed GCN5 acetyltransferase; inhibition, % at 15.6 µM; hit rate 0.17% among 350,000;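 active = every replicate shows inhibition of at least 40%; inconclusive = mean inhibition at least 40% but some replicate below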
PglD DTNB: C. jejuni PglD acetyltransferase inhibitors, primary screen, biochemical, DTNB colorimetric, single point | AID 602405, 2012 | inhibition, % at 12.5 µM | purified PglD enzyme, DTNB colorimetric CoA detection | hit rate 0.098% among 360,000; in the data active = inhibition above about 16%, passing the limit was not always enough; inconclusive = no clear call, values can overlap the other calls
Large screens that a line does not name were inactive; ! = not confirmed by another sample. Hits are enriched below; roughly 3.5% of the tested compounds scored in any of these assays.

C=CC[C@]12CCc3ccccc3C1N(c1ccc(C(=O)OCC)cc1)C2=O (stereo not given in full)	HIV Env fusion 61 (no result: PGC1a acetyl inh)
NC(c1csc(NC(=O)Nc2cccc(Cl)c2)n1)C1CCCCC1 (stereo not given)	DENV2 CPE rescue 112
CC(=O)Nc1cccc(Nc2cc(C)nn2C)c1	DENV2 CPE rescue 73
COc1cccc(-c2ccc(C3[C@@H]4CN(S(=O)(=O)c5ccccc5C)C[C@H]3N4)cc2)c1 (stereo not given in full)	none (no result: HIV Env fusion, PglD DTNB)
COCCn1c(SCC(=O)Nc2cc(C)on2)nc2c([nH]c3ccccc32)c1=O	HIV Env fusion 59
Cc1cccc(S(=O)(=O)N(C)C[C@@H]2OCc3ccccc3-c3ccccc3C(=O)N([C@@H](C)CO)C[C@@H]2C)c1	DENV2 CPE rescue inconclusive (no result: HIV Env fusion)
CC(CNC(=O)CN1C(=O)CCSc2ccccc21)c1ccccc1 (stereo not given)	none
C[C@@H]1CN([C@@H](C)CO)C(=O)c2cc(Br)cnc2O[C@@H]1CN(C)S(C)(=O)=O	DENV2 CPE rescue 32.3!
O=C1[C@H]2[C@@H](c3ccc(Cl)cc3)N3C(=O)N(c4cccc(Cl)c4)C(=O)[C@@]3(Cc3ccc(Cl)cc3)[C@H]2C(=O)N1C1CCCCC1	none (no result: PGC1a acetyl inh)
CC(C)CC#Cc1ccc([C@@H]2[C@@H](CO)N3CCCCN(S(=O)(=O)Cc4ccccc4)C[C@@H]23)cc1	DENV2 CPE rescue 22 (no result: HIV Env fusion, FN deposition inh)
Oc1cccc(C=Nc2cccc3ccccc23)c1O	Ecoli rRNA inh -32 (no result: PGC1a acetyl inh)
Cc1ccc(C(=O)C2CCN(CC(=O)Nc3nc(C)cs3)CC2)cc1	Ecoli rRNA inh -21.5 (no result: HIV Env fusion, FN deposition inh)
C[C@H]1CN([C@@H](C)CO)C(=O)c2cc(NC(=O)CCCCCC(=O)Nc3ccccc3N)ccc2O[C@@H]1CN(C)C(=O)Nc1ccc2c(c1)OCO2	none (no result: HIV Env fusion, FN deposition inh, PglD DTNB)
CC(C)C(c1nnnn1Cc1ccco1)N1CCN(c2nc3ccccc3s2)CC1 (stereo not given)	FN deposition inh 39 (no result: Ecoli rRNA inh, DENV2 CPE rescue)
Cc1ccc(S(=O)(=O)N[C@@H]2C=C[C@@H](CC(=O)NCc3ccccc3F)O[C@H]2CO)cc1	none (no result: FN deposition inh)
COc1ccc(S(=O)(=O)Nc2ccc3c(c2)C(=O)N([C@@H](C)CO)C[C@H](C)[C@H](CN(C)C(=O)Nc2cccc4ccccc24)OCCCC[C@@H](C)O3)cc1	none (no result: HIV Env fusion, FN deposition inh, PglD DTNB)
COc1ccc2c3c([nH]c2c1)[C@H](CO)N(Cc1cc(F)ccc1F)CC31CCN(C(=O)C2CCC2)CC1	none (no result: HIV Env fusion, FN deposition inh, PglD DTNB)
Cc1ccc(S(=O)(=O)Nc2cccc3c2O[C@@H](CN(C)C(=O)Nc2ccc(F)cc2)[C@@H](C)CN([C@@H](C)CO)C3=O)cc1	none
COCC(=O)N(C)C[C@@H]1Oc2ncc(C#Cc3ccc(F)cc3)cc2C(=O)N([C@H](C)CO)C[C@H]1C	none
C[C@@H]1CCCCO[C@H](CN(C)C(=O)NC2CCCCC2)[C@@H](C)CN([C@H](C)CO)C(=O)c2cc(NC(=O)NC3CCCCC3)ccc2O1	DENV2 CPE rescue 77.6
C/C=C/c1cnc2c(c1)C(=O)N([C@H](C)CO)C[C@@H](C)[C@H](CN(C)C(=O)c1cccc(F)c1)O2	none
CN(C)C(=O)C[C@H]1CC[C@H]2[C@@H](COC[C@H](O)CN2Cc2nccs2)O1	none
COc1ccc(/C=C2\CCC/C(=C\C=N\N(C)C)C2=O)cc1	Ecoli rRNA inh -20 (no result: PglD DTNB)
Clc1ccc(-c2nc3ccc(Br)cn3c2Cc2ccsc2)cc1	Ecoli rRNA inh -23, DENV2 CPE rescue inconclusive
O=C(Nc1ccc(F)cc1)C1CC2CCC1C2 (stereo not given)	none
CCOc1ccccc1C(=O)NCC(=O)OCCCOC(=O)CNC(=O)c1ccccc1OCC	none
CN1C(=O)c2cc(NC(=O)c3ccc4c(c3)OCO4)ccc2OC[C@H]2O[C@@H](CC(=O)O)CC[C@H]21	DENV2 CPE rescue 69
C[C@H](CO)N1C[C@H](C)[C@H](CN(C)C(=O)CCCN(C)C)OCCCC[C@H](C)Oc2ccc(NC(=O)Cc3ccccc3)cc2C1=O	DENV2 CPE rescue 98.2
COc1cccc(NC(=O)N2CC3(C2)[C@H](c2ccccc2)[C@H](CO)N3C(=O)C2CCC2)c1	none (no result: HIV Env fusion, PGC1a acetyl inh, PglD DTNB)
CCc1cc(Cn2nc(C(=O)O)cc2-c2ccccc2)on1	none (no result: PGC1a acetyl inh)
C[C@@H]1CCCCO[C@@H](CN(C)Cc2ccccc2)[C@H](C)CN([C@H](C)CO)C(=O)c2cc(NC(=O)CCC(F)(F)F)ccc2O1	DENV2 CPE rescue inconclusive
COc1ccc(OC)c(-c2cc(C(=O)NC3CCCC3)c3ccccc3n2)c1	DENV2 CPE rescue 36 (no result: PGC1a acetyl inh)

Source: PubChem BioAssay
